Experimental data pooled from the literature.
Compare with care: the assays were run in different laboratories.
Target: Glycogen synthase kinase-3 alpha (GSK3A, Homo sapiens, UniProt P49840)

| Structure (SMILES) | test | conditions | endpoint | result |
| --- | --- | --- | --- | --- |
| C[C@H]1CC[C@H](n2c3cnccc3c3cnc(Nc4ccc5c(n4)CCN(C(=O)CO)C5)nc32)CC1 | cell-free assay | 1 µM | remaining signal | 35% |
| CO[C@@H]1[C@H](N(C)C(=O)c2ccccc2)C[C@H]2O[C@]1(C)n1c3ccccc3c3c4c(c5c6ccccc6n2c5c31)C(=O)NC4 | enzyme activity, inhibitor | 1 µM | inhibition | 14% |
| Cc1ccc(NC(=O)c2ccnc(C(F)(F)F)c2)cc1-c1cc(OCCO)nc(N2CCOCC2)c1 | binding | 1 µM | remaining binding | 100% |
| C1=C/COCc2cc(ccc2OCCN2CCCC2)Nc2nccc(n2)-c2cccc(c2)COC/1 | binding | 0.1 µM | remaining binding | 100% |
| Cc1cc(O)c(-c2ccc([C@@H](C)CN(C)C)cc2)c2c1[nH]c(=O)c1sccc12 | enzyme activity, inhibitor | 0.1 µM | inhibition | -5.76% |
| CCCCC(=O)Nc1ccc(-c2ccc3ncn(CCC)c(=O)c3c2)cn1 | binding, competition with immobilised ligand | 0.5 µM | remaining binding | 94% |
| COc1ccc2oc(-c3ccc4nc(N)oc4c3)c/c(=N\c3ccccc3NC(=O)CCN)c2c1 | binding | 1 µM | remaining binding | 94% |
| C=CC(=O)N1CCC([C@@H]2CCNc3c(C(N)=O)c(-c4ccc(Oc5ccccc5)cc4)nn32)CC1 | enzyme activity, inhibitor | 1 µM | inhibition | 2% |
| CC(=O)ON=C1C=CC(=C(C#N)c2ccccc2)C=C1 | enzyme activity, inhibitor, ADP detection | 20 µM | activity vs control | 94% |
